Compound activity from PubChem.
This is a sample that favours compounds with a hit; in the whole collection about 1.1% have one here.
Diaphorase act: compounds boosting diaphorase resazurin reduction – biochemical, uHTS, resorufin fluorescence, counter-screen for diaphorase-coupled primary assays, primary screen; 190,000 tested, 0.005% active; AID 1229, 2008; Diaphorase/resazurin coupled assay, 16 min; hits give high values; 1 = vehicle wells, 0 = NADH-free wells; activation factor at 20 µM;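 active = diaphorase activity raised at least twofold by the compound at 20 µM; inactive = activation factor below 2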
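Measured by – red resorufin fluorescence at 544/590 nm excitation/emission · Test system – Clostridium kluyveri diaphorase, purified enzyme · Incubation – reaction time 16 min, room temperature · Buffer or medium – 50 mM HEPES pH 7.4 with 4.542 mM MgCl2, 0.005% Tween 20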
Diaph inh CS: diaphorase inhibitors and chemical oxidizers, primary screen, counter-screen for diaphorase-coupled primary assays, biochemical, uHTS, resorufin fluorescence | diaphorase resazurin-to-resorufin fluorescence, NADH, 16 min; bacterial (C. kluyveri) enzyme, not human | inhibition, % at 20 µM | 190,000 tested, 0.69% active | AID 1217, 2008;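 active = primary screen inhibition at 20 µM above a set limit, cut at about 50% in these data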
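System: Bacterial diaphorase enzyme (C. kluyveri) | Incubation: 16-min room-temperature incubation before reading | Benchmarks: No-NADH positive control and DMSO neutral control | Measured by: Resorufin fluorescence 544/590 nm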
PMI act: activators of human PMI, primary screen, biochemical, fluorescence intensity, near-Km mannose 6-phosphate | 190,000 tested, 0.005% active | activation factor at 20 µM | purified human PMI, coupled resazurin fluorescence, 20 min; hits give high values; 1 = vehicle control, 0 substrate-free wells;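 active = activation factor of 2 or more at 20 µM, relative to plate controls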
Target sequence (P34949 whole entry, looked up): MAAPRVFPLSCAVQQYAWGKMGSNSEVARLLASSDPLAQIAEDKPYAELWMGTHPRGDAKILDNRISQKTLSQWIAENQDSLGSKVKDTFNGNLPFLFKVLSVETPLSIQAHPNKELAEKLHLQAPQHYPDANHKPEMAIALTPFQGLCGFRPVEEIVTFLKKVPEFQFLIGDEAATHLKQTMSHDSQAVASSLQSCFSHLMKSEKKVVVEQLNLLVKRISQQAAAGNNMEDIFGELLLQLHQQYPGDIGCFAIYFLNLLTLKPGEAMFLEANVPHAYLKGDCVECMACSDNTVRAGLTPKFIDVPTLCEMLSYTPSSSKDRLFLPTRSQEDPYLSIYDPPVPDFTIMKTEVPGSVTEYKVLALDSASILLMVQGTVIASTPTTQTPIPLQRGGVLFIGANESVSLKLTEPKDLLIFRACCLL
PMI act hi M6P: human PMI activators, high substrate, primary screen, biochemical, fluorescence intensity, near-saturating mannose 6-phosphate; 190,000 tested, 0.34% active; coupled PMI enzyme assay, resazurin fluorescence, 20 min; hits give high values; 1 = untreated enzyme, 0 = substrate-free blank; AID 1216, 2008; activation factor at 20 µM;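 active = activation factor of 2 or more at 20 µM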
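Test system: human phosphomannose isomerase with PGI, G6PDH, diaphorase coupling enzymes; amount: 15 ng/mL PMI; incubation: enzyme reaction with compound 20 min at room temperature; technique: resorufin fluorescence (Ex 544/Em 590 nm) from resazurin via diaphorase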
Tb hexokinase: Trypanosoma brucei hexokinase 1 inhibitors, primary screen, biochemical, G6PDH-coupled NADH absorbance, MLSCN library; hexokinase 1 [Trypanosoma brucei]; recombinant TbHK1, G6PDH-coupled NADH A340; inhibition, % at 10 µM; 220,000 tested, 0.11% active; AID 1430, 2008;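 active = inhibition of 50% or more in the single-dose primary screen; inactive = inhibition below 50%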
G6PDH counter: L. mesenteroides G6PDH inhibitors, counter-screen for G6PDH-coupled screening assays, biochemical, Leuconostoc mesenteroides enzyme; glucose-6-phosphate dehydrogenase [Leuconostoc mesenteroides]; Purified L. mesenteroides G6PDH, diaphorase/resazurin coupled fluorescence, 45 min; inhibition, % at 5 µM; 200,000 tested, 0.12% active; AID 1020, 2008; in the data active = inhibition above about 50%
Numbers stand for hits; - = inactive; . = not tested or not shown.

SMILES	Diaphorase act	Diaph inh CS	PMI act	PMI act hi M6P	Tb hexokinase	G6PDH counter
O=C(/C=C/NNC(=O)c1ccccc1)c1ccc([N+](=O)[O-])cc1	-	-	-	-	-	-
CC(=O)N(C)C1=C(N2CCOCC2)C(=O)c2ccccc2C1=O	-	-	-	-	-	55
Cc1cc(C(=O)NCC2CCCO2)n(-c2ccccc2)n1 (configuration not stated)	-	-	-	-	-	-
Cc1cccc2nc(-c3ccco3)c(Nc3ccc4c(c3)OCO4)n12	-	72	-	-	-	-
Cc1ccc(-n2c3nc(=O)[nH]c(=O)c-3cc3cc([N+](=O)[O-])ccc32)cc1	-	74.1	-	-	-	-
COc1cc(C(=S)N2CCN(c3ccccc3Cl)CC2)cc(O)c1O	-	61	-	-	-	-
COc1cc(/C=C(\C#N)c2nc3ccccc3[nH]2)cc(OC)c1O	-	51	-	-	-	-
Cc1ccc(S(=O)(=O)c2ccc(NN)cc2)cc1	-	-	-	2.5	-	-
Cc1ccc(N(CC(=O)N=Nc2c(O)[nH]c3ccccc23)S(C)(=O)=O)c(C)c1	-	-	-	-	-	-
COc1ccccc1NC(=O)c1c(N=Cc2ccccc2O)cnn1C	-	-	-	-	-	-
O=C1NN=C(CSc2n[nH]c(=S)s2)CS1	-	-	-	2.1	-	-
CCOc1ccc(C(=O)Nc2ncccc2Cl)cc1	-	-	-	-	-	-
C=C1c2cc(C)ccc2NC(=O)N1c1ccc(C)cc1	-	-	-	2.4	-	-
CCOC(=O)N1CCN(CC(=O)Nc2sc(CC)cc2C(=O)c2ccc(OC)cc2)CC1	.	.	.	.	-	.
COc1ccc(C(=O)NNc2ccccc2)cc1	-	-	-	2.4	-	-
COCCNC(=S)Nc1ccc(Cl)c(Cl)c1	-	-	-	-	-	-
O=C(CSc1n[nH]c(-c2ccccc2)n1)Nc1ncc(Br)cc1Br	-	59.0	-	-	-	-
COc1ccc(-c2cc(-c3ccco3)[nH]c(=O)c2C#N)cc1	.	.	.	.	-	.
Fc1ccc(-c2csc(=S)[nH]2)cc1	-	-	-	2.4	-	-
O=C(/C(=N/N=C/c1ccc(O)c(O)c1)c1ccccc1)c1ccccc1	-	51	-	-	-	-
CC1CC(=O)c2c(cc3c(-c4c(O)cc(O)c5c(O)c6c(cc45)OC(C)CC6=O)c(O)cc(O)c3c2O)O1 (configuration not stated)	-	64	-	-	-	-
O=C1C(=O)c2ccc(-c3ccccc3)cc2-c2ccccc21	-	-	-	-	-	54
Cc1c(C(=O)O)sc(=S)n1-c1ccccc1	-	-	-	-	-	-
O=C(CN1C(=O)C2C3C=CC(C3)C2C1=O)NCCN1CCCc2ccccc21 (configuration not stated)	-	-	-	2.1	-	-
CCc1nnc(NC(=O)COc2ccccc2[N+](=O)[O-])s1	.	.	.	.	-	.
SMILES	Diaphorase act	Diaph inh CS	PMI act	PMI act hi M6P	Tb hexokinase	G6PDH counter
O=c1[nH]cnc2sc3c(c12)CCC3	.	.	.	.	-	.
O=C(Nc1cc(C(F)(F)F)cc(C(F)(F)F)c1)Nc1cnn(-c2ccc([N+](=O)[O-])cc2)c1C(F)(F)F	.	.	.	.	-	.
Cc1cc(C)c[n+](CC(=O)c2ccc(NC(=O)c3ccccc3)cc2)c1	-	70.7	-	-	-	-
CC/C(=C/c1sc2ccc(C)cc2[n+]1CCO)SC	-	-	-	2.5	-	-
CCOC(=O)c1c(NC(=O)C2C3CCC(O3)C2C(=O)O)sc(C)c1-c1ccc(C)cc1 (configuration not stated)	-	52	-	-	-	-
Cc1cccc2cc(CNCc3ccccc3)c(Cl)nc12	-	-	-	-	-	-
Cc1ccc(N2C(=O)c3cccc4cccc(c34)C2=O)cc1	-	-	-	-	-	-
CCn1cc(CN2CCc3c([nH]c4ccccc34)C2c2cccc(OC)c2)c(C)n1 (configuration not stated)	-	-	-	-	-	-
O=C(CCN1C(=O)c2ccccc2C1=O)C1=NN[C@@H]2C(=O)N(c3ccc4c(c3)OCCO4)C(=O)[C@H]12	.	.	.	.	-	.
OCc1ccnc2c(O)cccc12	-	-	-	-	-	59
Nc1nc(Nc2cccc(F)c2)nc(NCc2ccco2)c1[N+](=O)[O-]	.	.	.	.	-	.
CC(=O)N1CCc2cc(N=NC3=C(O)CC(C)(C)CC3=O)ccc21	-	-	-	-	-	-
CC(=O)C1=C(c2ccccc2)NC(=O)NC1c1ccc(O)c(O)c1 (configuration not stated)	-	54	-	-	-	-
COc1ccc(C(=O)NNC(=O)CNC(=O)C2CCCCC2)cc1	-	-	-	-	-	-
CCCCOc1ccc2c(c1)/C(=C(\C(Cl)=C(Cl)Cl)[N+](=O)[O-])N2	-	50	-	-	-	-
CCC(NC(C)C)C(O)c1ccc(O)c(O)c1 (configuration not stated)	-	59	-	-	-	63
Cn1c(=O)c2cn3c(c2n(C)c1=O)C(c1ccccc1)CC(c1ccccc1)=N3 (configuration not stated)	-	-	-	2	-	-
COc1ccc(C(=O)NC(=S)NNC(=O)CNC(=O)C2CCCCC2)cc1	-	59	-	-	-	-
CCOc1ccc(C2NC(=O)c3sc(=S)n(-c4ccccc4)c3N2)cc1 (configuration not stated)	-	-	-	2.3	-	-
N#Cc1c(-c2cccc(Br)c2)cc(-c2ccco2)[nH]c1=O	-	66.7	-	-	-	-
CCCCN(CCCC)C(=O)C[n+]1cccc(/C=N/O)c1	-	-	-	-	-	-
COc1ccc(-c2oc3c(CC=C(C)C)c(O[C@@H]4O[C@H](CO)[C@@H](O)[C@H](O)[C@H]4O)cc(O)c3c(=O)c2O[C@@H]2O[C@@H](C)[C@H](O)[C@@H](O)[C@H]2O)cc1	-	-	-	-	.	-
Cc1ccc(C(=S)N2CCN(Cc3ccccc3)CC2)s1	-	-	-	-	-	-
O=C(N/N=C/c1ccc(O)c([N+](=O)[O-])c1)C1CC1(c1ccccc1)c1ccccc1 (configuration not stated)	-	72	-	-	-	-
CC/C(=C/c1sc2ccc(C)cc2[n+]1CCCS(=O)(=O)[O-])SC	-	-	-	2.7	-	-
CCOC(=O)CON1C(=O)c2ccccc2C1=O	-	-	-	-	-	-
CC(=O)/C(=N/Nc1ccccc1C)N1CCOCC1	-	-	-	2.4	-	-
CCOC(=O)c1ccccc1NC(=O)CSc1nc(N)cc(=O)[nH]1	.	.	.	.	-	.
